Laboratory results taken from ChEMBL document CHEMBL3244337, “Antiallergic activity of tetracyclic derivatives of quinoline-2-carboxylic acid. 2. Some benzothienoquinolinecarboxylic acids” (1978).

tested on: Rattus norvegicus; experiment: Antiallergic activity in ip dosed Sprague-Dawley rat assessed as compound required to > 50% inhibition of egg albumin/Bordetulla pertusis antibody-induced passive sensitization treated 5 mins before induction by passive cutaneous anaphylaxis assay; format: functional; conditions: not given
In short: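 Passive cutaneous anaphylaxis in Sprague-Dawley rats. Intradermal anti-egg-albumin antibody was left for 24 h, then compound was given ip 5 min before iv antigen and Evans blue, with six animals per dose. Initial doses were 25, 10 or 5 mg/kg, then a descending series down to 0.156 mg/kg. MED is the lowest dose giving >50% inhibition of weal area versus untreated rats, p ≤ 0.05 (Student's t test).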

Compound	MED>50 [mg/kg]
COc1ccc2sc3ccc4[nH]c(C(=O)O)cc(=O)c4c3c2c1	>5
O=C(O)c1cc(=O)c2c(ccc3sc4ccc(F)cc4c32)[nH]1	>5
O=C(O)c1cc(=O)c2ccc3sc4ccccc4c3c2[nH]1	>10
O=C(O)c1cc(=O)c2ccc3c(c2[nH]1)-c1ccccc1S3(=O)=O	5
O=C(O)c1cc(=O)c2ccc3c(c2[nH]1)S(=O)(=O)c1ccccc1-3	>25
O=C(O)c1cc(=O)c2c(ccc3c4ccccc4sc32)[nH]1	>10
O=C(O)c1cc(=O)c2c3c(ccc2[nH]1)-c1ccccc1S3(=O)=O	>10
O=C(O)c1cc(=O)c2cc3c(cc2[nH]1)S(=O)(=O)c1ccccc1-3	2.5
O=C(O)c1cc(=O)c2c(ccc3sc4ccccc4c32)[nH]1	5
O=C(O)c1cc(=O)c2c(ccc3sc4ccc(Br)cc4c32)[nH]1	>10
O=C(O)c1cc(=O)c2c(ccc3sc4ccc(Cl)cc4c32)[nH]1	>10
Cc1ccc2sc3ccc4[nH]c(C(=O)O)cc(=O)c4c3c2c1	>10
O=C(O)c1cc(=O)c2c(ccc3sc4c(Cl)cccc4c32)[nH]1	>10
COc1cccc2c1sc1ccc3[nH]c(C(=O)O)cc(=O)c3c12	>5
Cc1cccc2c1sc1ccc3[nH]c(C(=O)O)cc(=O)c3c12	>5
O=C(O)c1cc(=O)c2c(cc(Cl)c3sc4ccccc4c32)[nH]1	>10
COc1cc2[nH]c(C(=O)O)cc(=O)c2c2c1sc1ccccc12	>10
O=C(O)c1cc(=O)c2c3c(ccc2[nH]1)S(=O)(=O)c1ccc(Br)cc1-3	>10
O=C(O)c1cc(=O)c2c3c(ccc2[nH]1)S(=O)(=O)c1ccc(Cl)cc1-3	>10
Cc1ccc2c(c1)-c1c(ccc3[nH]c(C(=O)O)cc(=O)c13)S2(=O)=O	10
COc1ccc2c(c1)-c1c(ccc3[nH]c(C(=O)O)cc(=O)c13)S2(=O)=O	2.5

Compound	MED>50 [mg/kg]
CCCCCCOc1ccc2c(c1)-c1c(ccc3[nH]c(C(=O)O)cc(=O)c13)S2(=O)=O	>10
O=C(O)c1cc(=O)c2c3c(ccc2[nH]1)S(=O)(=O)c1ccc(F)cc1-3	5
O=C(O)c1cc(=O)c2c3c(ccc2[nH]1)S(=O)(=O)c1c(Cl)cccc1-3	5
COc1cccc2c1S(=O)(=O)c1ccc3[nH]c(C(=O)O)cc(=O)c3c1-2	2.5
Cc1cccc2c1S(=O)(=O)c1ccc3[nH]c(C(=O)O)cc(=O)c3c1-2	2.5
O=C(O)c1cc(=O)c2c3c(c(Cl)cc2[nH]1)S(=O)(=O)c1ccccc1-3	2.5
COc1cc2[nH]c(C(=O)O)cc(=O)c2c2c1S(=O)(=O)c1ccccc1-2	1.25
COc1cc2c(c3c(=O)cc(C(=O)O)[nH]c13)-c1ccccc1S2(=O)=O	1.25
O=C(O)c1cc(=O)c2c3c(cc(Br)c2[nH]1)S(=O)(=O)c1ccccc1-3	2.5
O=C(O)c1cc(=O)c2c([nH]1)c(Br)cc1c2c2ccccc2[s+]1[O-] (stereo not drawn)	2.5
O=C(O)c1cc(=O)c2cc3c(cc2[nH]1)-c1ccccc1S3(=O)=O	2.5
O=C(O)c1cc(=O)c2c(Cl)c3c(cc2[nH]1)-c1ccccc1S3(=O)=O	0.312
O=C(O)c1cc(=O)c2cc3c(c(Cl)c2[nH]1)-c1ccccc1S3(=O)=O	0.625
O=C(O)c1cc(=O)c2cc3c(c(Br)c2[nH]1)-c1ccccc1S3(=O)=O	1.25
O=C(O)c1cc(=O)c2c(Cl)c3c(c(Cl)c2[nH]1)-c1ccccc1S3(=O)=O	1.25
Cc1c2c(cc3c(=O)cc(C(=O)O)[nH]c13)S(=O)(=O)c1ccccc1-2	1.25
O=C(O)c1cc(=O)c2cc3sc4ccccc4c3c(Cl)c2[nH]1	>10
O=C(O)c1cc(=O)c2cc3sc4ccccc4c3c(Br)c2[nH]1	>10
CSCc1c2[nH]c(C(=O)O)cc(=O)c2cc2sc3ccccc3c12	>5
O=C(O)c1cc(=O)c2cc3c(cc2[nH]1)c1ccccc1[s+]3[O-] (stereo not drawn)	1.25
O=C(O)c1cc(=O)c2cc3c(c(Cl)c2[nH]1)c1ccccc1[s+]3[O-] (stereo not drawn)	1.25

tested on: Rattus norvegicus; experiment: Antiallergic activity in ip dosed Sprague-Dawley rat assessed as compound inhibition of egg albumin/Bordetulla pertusis antibody-induced passive sensitization treated 5 mins before induction by passive cutaneous anaphylaxis assay; format: functional; conditions: read-out: ID50 (the source's name)
In short: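 Rat antiserum against egg albumin, raised with Bordetella pertussis as adjuvant, was injected intradermally into the middorsal skin. Sensitization developed for 24 h. Compound was given ip 5 min before iv egg albumin plus Evans blue, at 10 to 0.156 mg/kg with six rats per dose. Blue-weal area was compared with untreated rats as % inhibition. ID50 was reported with 95% confidence limits.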

Compound	ED50 [mg/kg]
O=C(O)c1cc(=O)c2c3c(ccc2[nH]1)S(=O)(=O)c1ccccc1-3	1.3
O=C(O)c1cc(=O)c2c(ccc3c2c2ccccc2[s+]3[O-])[nH]1 (stereo not drawn)	0.3
O=C([O-])c1cc(=O)c2c(OCC(O)COc3cccc4oc(C(=O)[O-])cc(=O)c34)cccc2o1.[Na+].[Na+] [CROMOLYN SODIUM]	2.6

tested on: Rattus norvegicus; experiment: Ratio of DSCG MED to compound MED for antiallergic activity in ip dosed Sprague-Dawley rat assessed as compound inhibition of egg albumin/Bordetulla pertusis antibody-induced passive sensitization treated 5 mins before induction by passive cutaneous anaphylaxis assay; format: functional; conditions: not given

Compound	Ratio
O=C(O)c1cc(=O)c2c(ccc3c2c2ccccc2[s+]3[O-])[nH]1 (stereo not drawn)	8
O=C(O)c1cc(=O)c2c(Cl)c3c(cc2[nH]1)-c1ccccc1S3(=O)=O	8
O=C(O)c1cc(=O)c2cc3c(c(Cl)c2[nH]1)-c1ccccc1S3(=O)=O	4
